We go through 18 compounds from ChEMBL document CHEMBL4428136, “Cell Active Hydroxylactam Inhibitors of Human Lactate Dehydrogenase with Oral Bioavailability in Mice” (ACS Med Chem Lett, 2016).

Data set [1] in a line: Volume of distribution at steady state in CD-1 mouse at 1 mg/kg, iv administered as bolus by LC-MS/MS analysis. In kind it is ADME, organism-based. Particulars: in vivo, read-out: Vdss.
Data set [2] is described as follows: Cmax in CD-1 mouse at 100 mg/kg, po administered as suspension by LC-MS/MS analysis. The class given is ADME, organism-based. More on the design: dose 100 mg/kg, route oral. Conditions: in vivo.
Data set [3] is described as follows: AUC in CD-1 mouse at 1 mg/kg, iv administered as bolus by LC-MS/MS analysis. The class given is ADME, organism-based. Particulars: in vivo.
Data set [4] in a line: AUC in CD-1 mouse at 50 mg/kg, po administered as suspension by LC-MS/MS analysis. In kind it is ADME, organism-based. Conditions: in vivo.
Data set [5] is described as follows: Oral bioavailability in CD-1 mouse at 5 mg/kg. In kind it is ADME, organism-based. Conditions: in vivo. In short, it runs like this:
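Bioavailability was derived from paired intravenous and oral administration in mice, with the oral dose at 5 mg/kg.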

A short description of data set [6]: Apparent permeability across apical to basolateral side in MDCK cells. Conditions: dog. In kind it is ADME, cell-based, Canis lupus familiaris.
Data set [7] in a line: Cmax in CD-1 mouse at 1 mg/kg, iv administered as bolus by LC-MS/MS analysis. In kind it is ADME, organism-based. More on the design: dose 1 mg/kg, route intravenous. Particulars: in vivo.
Data set [8] can be described thus: AUC in CD-1 mouse at 100 mg/kg, po administered as suspension by LC-MS/MS analysis. In kind it is ADME, organism-based. Conditions: in vivo.
Data set [9] can be described thus: Lipophilicity, log D of the compound at pH 7.4 by high throughput method. In kind it is physicochemical. Particulars: buffer.
Data set [10] in a line: Plasma clearance in CD-1 mouse at 1 mg/kg, iv administered as bolus by LC-MS/MS analysis. The class given is ADME, organism-based.
Data set [11] can be described thus: Half life in CD-1 mouse at 1 mg/kg, iv administered as bolus by LC-MS/MS analysis. In kind it is ADME, organism-based. Conditions: in vivo.
Data set [12] can be described thus: AUC in CD-1 mouse at 5 mg/kg, po administered as suspension by LC-MS/MS analysis. In kind it is ADME, organism-based. Particulars: in vivo.
Data set [13] is described as follows: Cmax in CD-1 mouse at 200 mg/kg, po administered as suspension by LC-MS/MS analysis. In kind it is ADME, organism-based. More on the design: dose 200 mg/kg, route oral. Conditions: in vivo.
Data set [14] is described as follows: Cmax in CD-1 mouse at 5 mg/kg, po administered as suspension by LC-MS/MS analysis. In kind it is ADME, organism-based. Further details: dose 5 mg/kg, route oral. Conditions: in vivo.
The nature of data set [15]: Cmax in CD-1 mouse at 50 mg/kg, po administered as suspension by LC-MS/MS analysis. The class given is ADME, organism-based. More on the design: dose 50 mg/kg, route oral. Particulars: in vivo.
A short description of data set [16]: Protein binding in CD-1 mouse plasma. The class given is ADME, cell-free. Particulars: read-out: PPB (converted).
Data set [17] in a line: AUC in CD-1 mouse at 200 mg/kg, po administered as suspension by LC-MS/MS analysis. Particulars: in vivo. In kind it is ADME, organism-based.
The target of data set [18] is L-lactate dehydrogenase B chain (Homo sapiens, UniProt P07195). In words: Inhibition of human recombinant carboxy-terminal His-tagged LDHB by UV endpoint assay.
L-lactate dehydrogenase B chain, sequence (P07195 whole entry): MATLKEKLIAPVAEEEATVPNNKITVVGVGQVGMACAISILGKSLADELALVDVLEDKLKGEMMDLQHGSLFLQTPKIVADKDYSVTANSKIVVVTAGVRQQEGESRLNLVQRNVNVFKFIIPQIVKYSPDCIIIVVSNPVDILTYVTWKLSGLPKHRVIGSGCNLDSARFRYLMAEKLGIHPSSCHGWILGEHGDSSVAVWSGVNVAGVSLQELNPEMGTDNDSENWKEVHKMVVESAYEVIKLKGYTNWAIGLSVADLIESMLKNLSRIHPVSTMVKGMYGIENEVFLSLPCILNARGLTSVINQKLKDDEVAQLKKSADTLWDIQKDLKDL

One may read the Cmax as the peak of the concentration-time curve. By AUC is commonly meant concentration integrated over time. A lower AUC goes with low exposure. The bioavailability is dose-corrected exposure relative to a reference, in per cent. The low end stands for little systemic uptake, the high end for much systemic uptake. A word on the Papp A→B: it is how fast a substance crosses the layer from the apical side. One may read the logD as the decadic logarithm of the distribution of all forms, ionised or not, between an organic phase and buffer at a given pH. A low value points to lower lipophilicity. By clearance is commonly meant a measure of how efficiently the substance is removed, as volume per time. Higher therefore signals efficient removal. The term half-life denotes the time in which the quantity being followed falls by half. The low end stands for fast loss, the high end for slow loss. In the case of `O=C1N[C@](c2ccc(N3CCOCC3)cc2)(c2ccsc2)CC(O)=C1Sc1ccccc1Cl`, the Vd in data set [1] came out at 1.4 L/kg. Further, the Cmax in data set [2] is 224 µM; in [7], 2.5 µM; in data set [13] it was 440 µM; in [14], 1.7 µM; in data set [15] it was 60.7 µM. The AUC in [3] was found to be 1.5 µM·h; in data set [4] it was 125 µM·h; in data set [8] it was 250 µM·h; in data set [12], 5.1 µM·h; in [17], 403 µM·h. In data set [5], this compound showed a bioavailability of 70%. The Papp A→B in data set [6] was 3.4 ×10⁻⁶ cm/s. The same compound gave a logD in data set [9] of 0.6. In data set [10], the clearance was determined as 21.1 mL/min/kg. In data set [11], this compound gave a half-life of 1 h. Besides, the fraction unbound in data set [16] is 0.009.

Usually IC50 stands for the concentration needed to halve the response being measured. In the case of `COc1ccc(C2(c3ccsc3)CC(O)=C(Sc3ccccc3Cl)C(=O)N2)cc1` (stereo not given), in [18], the IC50 was 210 nM.

Regarding `O=C1NC(c2ccsc2)(c2ccccn2)CC(O)=C1Sc1ccccc1Cl` (stereo not given), the IC50 in data set [18] is > 10000 nM.

As to `O=C1NC(c2ccccc2)(c2cscn2)CC(O)=C1Sc1ccccc1Cl` (stereo not given), the IC50 in data set [18] is 2300 nM.

As for `N#CC1CCN(c2ccc(C3(c4ccsc4)CC(O)=C(Sc4ccccc4Cl)C(=O)N3)cc2)CC1` (stereo not given), the logD in [9] was determined as 0.8.

Take `O=C1NC(c2ccsc2)(c2ccccc2F)CC(O)=C1Sc1ccccc1Cl` (stereo not given): in data set [18], the IC50 stood at 1800 nM.

In the case of `N#Cc1ccc(C2(c3ccsc3)CC(O)=C(Sc3ccccc3Cl)C(=O)N2)cc1` (stereo not given), the IC50 in [18] is 1100 nM.

Consider `O=C1NC(c2ccccc2)(c2ccsc2)CC(O)=C1Sc1ccccc1Cl` (stereo not given), for which, in [6], the Papp A→B is 7.4 ×10⁻⁶ cm/s. In data set [9], the logD worked out at 0.8.

On to `CC1CN(c2ccc(C3(c4ccsc4)CC(O)=C(Sc4ccccc4Cl)C(=O)N3)cc2)CC(C)O1` (stereo not given), for which the Papp A→B in [6] was found to be 6 ×10⁻⁶ cm/s. In addition, in [9], the logD stood at 1.3. For the same compound, the fraction unbound in data set [16] was < 0.001.

In data set [9], `O=C1NC(c2ccc(N3CCOCC3=O)cc2)(c2ccsc2)CC(O)=C1Sc1ccccc1Cl` (stereo not given) registered a logD of 0.4.

Consider `CC1(C)CN(c2ccc(C3(c4ccsc4)CC(O)=C(Sc4ccccc4Cl)C(=O)N3)cc2)CCO1` (stereo not given), for which the logD in data set [9] is 1.3.

The compound `O=C1NC(c2ccc(N3CCC4(CC3)COC4)cc2)(c2ccsc2)CC(O)=C1Sc1ccccc1Cl` (stereo not given) registered a logD in [9] of 0.7.

Consider `O=C1NC(c2ccccc2)(c2ccccc2)CC(O)=C1Sc1ccccc1Cl`, for which the IC50 in data set [18] was 2200 nM. Moreover, the Papp A→B in data set [6] was found to be 9.4 ×10⁻⁶ cm/s. In data set [9], this compound displayed a logD of 1.4. Also, in data set [16], the fraction unbound is 0.007.

In data set [9], `COC1CCN(c2ccc(C3(c4ccsc4)CC(O)=C(Sc4ccccc4Cl)C(=O)N3)cc2)CC1` (racemic) yielded a logD of 1.2.

As for `O=C1NC(c2ccc(N3CCCCC3)cc2)(c2ccsc2)CC(O)=C1Sc1ccccc1Cl` (racemic), the apparent permeability from apical to basolateral (Papp A→B) in data set [6] stood at 1.7 ×10⁻⁶ cm/s. The logD in [9] was 2.1. Further, the fraction unbound in data set [16] was < 0.001.

Regarding `O=C1NC(c2ccsc2)(c2cccc(NC3CCOCC3)c2)CC(O)=C1Sc1ccccc1Cl` (racemic), in [6], the Papp A→B worked out at 0.5 ×10⁻⁶ cm/s. The logD in data set [9] is -0.3.

Regarding `O=C1NC(c2ccsc2)(c2cccc(Nc3ccc(F)cc3)c2)CC(O)=C1Sc1ccccc1Cl` (racemic), in [6], the Papp A→B is 1 ×10⁻⁶ cm/s. In data set [9], this compound had a logD of 2.4. Further, in data set [16], the fraction unbound is < 0.001.

Compound `O=C1NC(c2ccc(C3CCCCC3)cc2)(c2ccsc2)CC(O)=C1Sc1ccccc1Cl` (racemic) had a logD in data set [9] of 3.5.
